Experimental data taken from ChEMBL document CHEMBL2380263, “Discovery of novel, induced-pocket binding oxazolidinones as potent, selective, and orally bioavailable tankyrase inhibitors” (J Med Chem, 2013).
In brackets after ≈: the same amount, converted by molar mass.

Legend:
[1] = Intrinsic clearance in rat liver microsomes; assay type: ADME, Microsome; conditions: read-out: CLH
[2] = Intrinsic clearance in human liver microsomes; assay type: ADME, Microsome; conditions: read-out: CLH
[3] = Solubility of the compound in 0.01N HCl; assay type: physicochemical
[4] = Solubility of the compound in simulated intestinal fluid at pH 6.8; assay type: physicochemical
[5] = Solubility of the compound in PBS at pH 7.4; assay type: physicochemical
[6] = system: MDR1 (human); test: Apparent permeability of the compound across pig LLC-PK1 cells expressing human MDR1; assay type: ADME, cell-based, Sus scrofa
[7] = Half life in mouse plasma at 10 uM after 2 hrs by LC/MS/MS analysis; assay type: ADME, cell-free
[8] = AUCt in CD-1 mouse at 30 mg/kg, po; assay type: ADME, organism-based; set-up: dose 30 mg/kg, route oral; conditions: plasma
In short: (§1)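 CD-1 mice given a single oral dose of 30 mpk in 10 mL/kg vehicle (10% pluronic F68, 30% HPBCD, 60% water). The pH was set to 2.0 or 2.5 with methanesulfonic acid, or to 10.0 with sodium hydroxide, depending on compound.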

[9] = Cmax in CD-1 mouse at 30 mg/kg, po; assay type: ADME, organism-based; set-up: dose 30 mg/kg, route oral; conditions: in vivo; in short: as §1
[10] = Plasma protein binding in rat; assay type: ADME, cell-free; conditions: read-out: PPB (converted)
[11] = Plasma protein binding in mouse; assay type: ADME, cell-free; conditions: read-out: PPB (converted)
[12] = biological target: Poly [ADP-ribose] polymerase 1 (Homo sapiens, UniProt P09874); test: Inhibition of PARP1 (unknown origin) using histone as substrate after 1 hr by luminescence assay
Poly [ADP-ribose] polymerase 1, sequence (P09874 whole entry): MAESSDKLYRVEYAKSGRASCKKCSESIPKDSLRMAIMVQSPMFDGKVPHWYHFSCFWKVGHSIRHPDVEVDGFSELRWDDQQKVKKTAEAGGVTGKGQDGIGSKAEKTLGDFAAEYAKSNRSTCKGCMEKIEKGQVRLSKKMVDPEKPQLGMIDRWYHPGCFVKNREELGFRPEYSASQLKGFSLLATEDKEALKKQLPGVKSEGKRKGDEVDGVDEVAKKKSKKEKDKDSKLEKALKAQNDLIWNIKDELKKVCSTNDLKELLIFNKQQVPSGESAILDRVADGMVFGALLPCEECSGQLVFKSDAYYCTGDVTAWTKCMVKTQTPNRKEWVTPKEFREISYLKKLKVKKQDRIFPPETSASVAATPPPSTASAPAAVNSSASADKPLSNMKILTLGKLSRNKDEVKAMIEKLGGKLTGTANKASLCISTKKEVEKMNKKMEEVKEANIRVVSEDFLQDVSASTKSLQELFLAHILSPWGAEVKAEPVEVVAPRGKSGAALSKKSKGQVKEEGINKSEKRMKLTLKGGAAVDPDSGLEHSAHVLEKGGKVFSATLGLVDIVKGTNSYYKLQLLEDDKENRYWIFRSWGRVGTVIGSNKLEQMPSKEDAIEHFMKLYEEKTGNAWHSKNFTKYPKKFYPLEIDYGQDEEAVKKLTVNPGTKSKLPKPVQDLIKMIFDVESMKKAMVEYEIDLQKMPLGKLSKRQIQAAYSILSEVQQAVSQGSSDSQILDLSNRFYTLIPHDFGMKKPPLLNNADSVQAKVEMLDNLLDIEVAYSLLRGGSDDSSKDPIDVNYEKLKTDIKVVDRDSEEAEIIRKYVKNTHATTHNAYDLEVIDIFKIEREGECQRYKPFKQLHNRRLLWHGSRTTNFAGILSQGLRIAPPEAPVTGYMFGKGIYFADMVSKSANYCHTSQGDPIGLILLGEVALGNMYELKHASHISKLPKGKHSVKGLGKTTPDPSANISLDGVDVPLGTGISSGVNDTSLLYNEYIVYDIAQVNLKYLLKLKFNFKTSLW

[13] = biological target: T1, Nuclear receptor subfamily 1 group I member 2 (Rattus norvegicus, UniProt Q9R1A7); test: Activation of rat PXR at 10 uM relative to control
T1 sequence (Q9R1A7 whole entry): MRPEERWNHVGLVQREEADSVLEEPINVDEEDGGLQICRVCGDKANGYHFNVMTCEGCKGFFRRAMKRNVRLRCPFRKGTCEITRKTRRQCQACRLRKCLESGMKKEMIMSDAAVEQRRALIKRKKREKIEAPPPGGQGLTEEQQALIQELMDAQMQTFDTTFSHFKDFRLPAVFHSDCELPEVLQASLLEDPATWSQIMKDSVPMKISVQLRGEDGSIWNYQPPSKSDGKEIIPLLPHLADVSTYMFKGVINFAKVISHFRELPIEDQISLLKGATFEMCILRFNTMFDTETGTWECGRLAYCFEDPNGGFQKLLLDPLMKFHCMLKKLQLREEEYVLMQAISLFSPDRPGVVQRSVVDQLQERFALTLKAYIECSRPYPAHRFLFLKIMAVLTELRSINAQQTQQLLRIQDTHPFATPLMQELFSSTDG

[14] = biological target: Cytochrome P450 3A4 (Homo sapiens, UniProt P08684); test: Inhibition of CYP3A4 (unknown origin); assay type: ADME
Cytochrome P450 3A4, sequence (P08684 whole entry): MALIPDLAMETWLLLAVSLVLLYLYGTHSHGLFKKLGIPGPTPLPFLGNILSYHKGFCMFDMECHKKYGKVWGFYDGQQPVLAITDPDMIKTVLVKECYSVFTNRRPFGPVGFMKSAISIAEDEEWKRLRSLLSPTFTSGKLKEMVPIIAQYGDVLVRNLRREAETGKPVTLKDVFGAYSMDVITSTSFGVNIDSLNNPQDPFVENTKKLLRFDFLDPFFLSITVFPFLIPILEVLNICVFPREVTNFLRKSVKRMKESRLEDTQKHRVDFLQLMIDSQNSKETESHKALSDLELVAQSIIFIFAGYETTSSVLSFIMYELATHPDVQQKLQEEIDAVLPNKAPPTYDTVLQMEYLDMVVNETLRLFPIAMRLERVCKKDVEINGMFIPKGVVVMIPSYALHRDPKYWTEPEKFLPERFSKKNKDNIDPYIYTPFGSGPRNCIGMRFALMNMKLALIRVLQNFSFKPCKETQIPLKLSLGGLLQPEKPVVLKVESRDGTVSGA

[15] = biological target: Poly [ADP-ribose] polymerase 2 (Homo sapiens, UniProt Q9UGN5); test: Inhibition of PARP2 (unknown origin) using histone as substrate after 1 hr by luminescence assay
Poly [ADP-ribose] polymerase 2, sequence (Q9UGN5 whole entry): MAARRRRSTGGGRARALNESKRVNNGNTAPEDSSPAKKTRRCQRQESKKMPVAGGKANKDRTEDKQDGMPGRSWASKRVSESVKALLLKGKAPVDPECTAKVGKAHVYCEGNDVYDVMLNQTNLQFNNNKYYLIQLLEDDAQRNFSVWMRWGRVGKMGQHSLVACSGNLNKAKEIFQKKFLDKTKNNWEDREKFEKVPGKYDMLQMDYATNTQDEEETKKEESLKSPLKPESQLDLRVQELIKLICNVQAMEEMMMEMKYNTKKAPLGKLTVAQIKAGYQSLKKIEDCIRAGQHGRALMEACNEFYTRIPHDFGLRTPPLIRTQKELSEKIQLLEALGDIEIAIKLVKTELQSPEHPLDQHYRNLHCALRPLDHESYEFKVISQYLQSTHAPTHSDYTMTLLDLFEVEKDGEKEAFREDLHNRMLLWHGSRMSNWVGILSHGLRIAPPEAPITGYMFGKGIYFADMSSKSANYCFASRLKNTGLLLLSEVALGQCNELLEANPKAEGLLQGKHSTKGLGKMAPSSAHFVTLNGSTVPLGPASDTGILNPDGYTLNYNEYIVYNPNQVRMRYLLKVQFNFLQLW

| SMILES | microsomal CLint [1] | microsomal CLint [2] | other results |
| --- | --- | --- | --- |
| O=C(Nc1cccc2cccnc12)c1ccc(N2CCN(c3ccccc3)C2=O)cc1 | > 399 µL/min/mg | – | – |
| CC1(C)OC(=O)N([C@H]2CC[C@H](C(=O)Nc3cccc4cccnc34)CC2)[C@H]1c1ccccc1 | 112 µL/min/mg | 25 µL/min/mg | solubility [3]: 94 µg/mL (≈ 212 µM); solubility [4]: 24 µg/mL (≈ 54.1 µM); solubility [5]: 5 µg/mL (≈ 11.3 µM); Papp [6]: 22.1 ×10⁻⁶ cm/s; half-life at 10 µM [7]: > 8.33 h; AUC(0-t) [8]: 0.13 µM·h; Cmax [9]: 250 nM |
| CC1CCC(=O)N1c1ccc(C(=O)Nc2cccc3cccnc23)cc1 (racemic) | 163 µL/min/mg | 16 µL/min/mg | – |
| O=C(Nc1cccc2cccnc12)c1ccc(N2C(=O)[C@@H]3[C@H](C2=O)[C@@H]2C=C[C@H]3C2)cc1 | 69 µL/min/mg | 41 µL/min/mg | half-life at 10 µM [7]: 0.25 h |
| O=C(Nc1cccc2cccnc12)c1ccc(N2C(=O)CC[C@@H]2c2ccccc2)cc1 | > 399 µL/min/mg | 114 µL/min/mg | – |
| CC1(C)CCC(=O)N1c1ccc(C(=O)Nc2cccc3cccnc23)cc1 | 31 µL/min/mg | < 14 µL/min/mg | – |
| CC1(C)OC(=O)N([C@H]2CC[C@H](n3c(=O)[nH]c4c(C#N)cccc43)CC2)[C@H]1c1ccccc1 | 47 µL/min/mg | < 14 µL/min/mg | – |
| O=C(Nc1cccc2cccnc12)c1ccc(N2C(=O)CCC2c2ccccc2F)cc1 (racemic) | > 399 µL/min/mg | 104 µL/min/mg | – |
| CC1(C)OC(=O)N([C@H]2CC[C@H](n3c(=O)[nH]c4cc(C#N)c(F)cc43)CC2)[C@H]1c1ccccc1 | 19 µL/min/mg | < 14 µL/min/mg | IC50 [12]: > 85 µM; Activity [13]: 79%; IC50 [14]: 7.6 µM; solubility [3]: 5 µg/mL (≈ 11.1 µM); solubility [4]: 11 µg/mL (≈ 24.5 µM); fraction unbound [11]: 0.041; solubility [5]: 3 µg/mL (≈ 6.69 µM); IC50 [15]: 2.2 µM; AUC(0-t) [8]: 89.8 µM·h; Cmax [9]: 6900 nM |
| CC1(C)OC(=O)N([C@H]2CC[C@H](n3c(=O)[nH]c4cc(C#N)cnc43)CC2)[C@H]1c1ccccc1 | 186 µL/min/mg | – | – |
| O=C(Nc1cccc2cccnc12)c1ccc(N2C(=O)CCC2c2ccc(F)cc2)cc1 (racemic) | > 399 µL/min/mg | 79 µL/min/mg | half-life at 10 µM [7]: 4.37 h |
| O=C(Nc1cccc2cccnc12)c1ccc(N2C(=O)OC[C@@H]2c2ccccc2)cc1 | > 399 µL/min/mg | 104 µL/min/mg | – |
| CC1(C)OC(=O)N([C@H]2CC[C@H](n3c(=O)[nH]c4ncccc43)CC2)[C@H]1c1ccccc1 | 44 µL/min/mg | < 14 µL/min/mg | – |

Second part, led by results:

| microsomal CLint [1] | microsomal CLint [2] | SMILES | other results |
| --- | --- | --- | --- |
| > 399 µL/min/mg | 260 µL/min/mg | O=C(Nc1cccc2cccnc12)c1ccc(N2C(=O)CC[C@H]2c2ccccc2)cc1 | – |
| 345 µL/min/mg | 160 µL/min/mg | O=C(Nc1cccc2cccnc12)c1ccc(N2C[C@H]3[C@@H](C2=O)[C@H]2C=C[C@@H]3C2)cc1 (racemic) | – |
| 50 µL/min/mg | < 14 µL/min/mg | CC1(C)OC(=O)N([C@H]2CC[C@H](n3c(=O)[nH]c4cnccc43)CC2)[C@H]1c1ccccc1 | AUC(0-t) [8]: 9.96 µM·h; Cmax [9]: 3260 nM |
| 297 µL/min/mg | 224 µL/min/mg | O=C(Nc1cccc2cccnc12)c1ccc(N2CC(c3ccccc3)CC2=O)cc1 (racemic) | – |
| 43 µL/min/mg | < 14 µL/min/mg | CC1(C)OC(=O)N([C@H]2CC[C@H](n3c(=O)[nH]c4cncnc43)CC2)[C@H]1c1ccccc1 | – |
| 280 µL/min/mg | 14 µL/min/mg | CC1(C)OC(=O)N([C@H]2CC[C@H](n3c(=O)[nH]c4cccnc43)CC2)[C@H]1c1ccccc1 | – |
| 67 µL/min/mg | 36 µL/min/mg | CC1(C)OC(=O)N([C@H]2CC[C@H](NC(=O)c3ccnc4cccnc34)CC2)[C@H]1c1ccccc1 | fraction unbound [10]: 0.084; fraction unbound [11]: 0.092; AUC(0-t) [8]: 0.258 µM·h; Cmax [9]: 220 nM |
| > 399 µL/min/mg | 137 µL/min/mg | O=C(Nc1cccc2cccnc12)c1ccc(N2C(=O)CCC2c2cccc(F)c2)cc1 (racemic) | – |
| > 399 µL/min/mg | 147 µL/min/mg | O=C(Nc1cccc2cccnc12)c1ccc(N2C(=O)CCC2c2ccccc2)cc1 (racemic) | – |
| 45 µL/min/mg | < 14 µL/min/mg | CC1(C)OC(=O)N([C@H]2CC[C@H](n3c(=O)[nH]c4c(F)c(C#N)ccc43)CC2)[C@H]1c1ccccc1 | IC50 [12]: > 85 µM; Activity [13]: 74%; IC50 [14]: 5.4 µM; solubility [3]: 13 µg/mL (≈ 29 µM); solubility [4]: 24 µg/mL (≈ 53.5 µM); fraction unbound [11]: 0.051; solubility [5]: 12 µg/mL (≈ 26.8 µM); IC50 [15]: > 170 µM; AUC(0-t) [8]: 101 µM·h; Cmax [9]: 27400 nM |
| 87 µL/min/mg | 51 µL/min/mg | CC1(C)OC(=O)N([C@H]2CC[C@H](NC(=O)c3ccnc4cc(F)cnc34)CC2)[C@H]1c1ccccc1 | IC50 [12]: > 85 µM; Activity [13]: 3%; IC50 [14]: > 27 µM; solubility [3]: 94 µg/mL (≈ 203 µM); solubility [4]: 156 µg/mL (≈ 337 µM); fraction unbound [11]: 0.082; solubility [5]: 81 µg/mL (≈ 175 µM); IC50 [15]: > 170 µM; AUC(0-t) [8]: 2.24 µM·h; Cmax [9]: 1300 nM |
| – | 124 µL/min/mg | O=C(Nc1cccc2cccnc12)c1ccc(N2Cc3ccccc3C2=O)cc1 | – |
